Assay results from ChEMBL document CHEMBL2029242 (J Med Chem, 2012).

Assays:
[1] = Clearance in Sprague-Dawley rat at 1 mg/kg, iv and 10 mg/kg, po; type: ADME, organism-based; settings: in vivo
Procedure, shortened: (§1)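 Single-dose PK. Rats: male Sprague−Dawley, jugular-catheterized, 1 mg/kg iv in 3:1 PEG400/water (n = 2) and 10 mg/kg po in Pharmatek #6 (n = 3). Female athymic nude mice: 100 mg/kg po in Pharmatek #6 (n = 3). Beagle dogs and male cynomolgus monkeys (n = 3): crossover, 1 mg/kg iv and 10 mg/kg po in 22% HPβCD, overnight fast. Plasma LC-MS/MS to 24 h; noncompartmental parameters, mean ± SD.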

[2] = Volume of distribution in Sprague-Dawley rat at 1 mg/kg, iv and 10 mg/kg, po; type: ADME, organism-based; settings: in vivo
Procedure, shortened: (§2)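 Male Sprague-Dawley rats (250–350 g, jugular-catheterized) received a single dose either iv at 1 mg/kg in 3:1 PEG400/water (n = 2) or po at 10 mg/kg in Pharmatek #6 (n = 3). Plasma was sampled at 5 min (iv only), 15 and 30 min, and 1, 2, 4, 6 and 24 h. Samples were analyzed by LC-MS/MS after acetonitrile precipitation. Parameters came from noncompartmental linear-trapezoidal analysis of individual animals.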

[3] = Terminal half life in Sprague-Dawley rat at 1 mg/kg, iv and 10 mg/kg, po; type: ADME, organism-based; settings: in vivo, read-out: beta t1/2 (converted); procedure, shortened: as §2
[4] = AUC (infinity) in Sprague-Dawley rat at 10 mg/kg, po; type: ADME, organism-based; set-up: time infinity, dose 10 mg/kg, route oral; settings: plasma; procedure, shortened: as §1
[5] = Cmax in Sprague-Dawley rat at 10 mg/kg, po; type: ADME, organism-based; set-up: dose 10 mg/kg, route oral; settings: in vivo; procedure, shortened: as §1
[6] = Tmax in Sprague-Dawley rat at 10 mg/kg, po; type: ADME, organism-based; set-up: dose 10 mg/kg, route oral; settings: in vivo; procedure, shortened: as §2
[7] = Oral bioavailability in Sprague-Dawley rat at 10 mg/kg; type: ADME, organism-based; settings: in vivo; procedure, shortened: as §2
[8] = molecular target: T1, Serine/threonine-protein kinase B-raf (Homo sapiens, UniProt P15056, V600E)
[9] = molecular target: T1, Serine/threonine-protein kinase B-raf; remark: listed apart in the source
[10] = Stability in rat liver microsomes assessed as compound remaining at 1 uM after 60 mins; type: ADME, Microsome; settings: read-out: Stability
Procedure, shortened: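 Pooled liver microsomes (0.5 mg/mL) were premixed with 0.1 M phosphate buffer pH 7.4, 6.5 mM MgCl2 and test compound (1 μM final, 0.2% DMSO). NADPH (1 mM) started the reaction at 37 °C, in duplicate. Minus-NADPH and testosterone controls were included. Aliquots were taken at 0, 5, 15, 30 and 60 min and quenched in acetonitrile containing internal standard.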

A-375 = assay: Cytotoxicity against human A375 cells expressing BRAF V600E mutant after 72 hrs by cell titer blue assay; type: functional, cell-based; settings: A-375, 72 h
Procedure, shortened: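 Cells were grown in ATCC-recommended media and kept overnight in 0.5% serum. They were then exposed to compound for 72 h, and Cell Titer Blue was added for 3 h. EC50 came from fluorometric concentration−response curves, run in duplicate and repeated at least once.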

T1 sequence (P15056 2-766 V600E limits assumed): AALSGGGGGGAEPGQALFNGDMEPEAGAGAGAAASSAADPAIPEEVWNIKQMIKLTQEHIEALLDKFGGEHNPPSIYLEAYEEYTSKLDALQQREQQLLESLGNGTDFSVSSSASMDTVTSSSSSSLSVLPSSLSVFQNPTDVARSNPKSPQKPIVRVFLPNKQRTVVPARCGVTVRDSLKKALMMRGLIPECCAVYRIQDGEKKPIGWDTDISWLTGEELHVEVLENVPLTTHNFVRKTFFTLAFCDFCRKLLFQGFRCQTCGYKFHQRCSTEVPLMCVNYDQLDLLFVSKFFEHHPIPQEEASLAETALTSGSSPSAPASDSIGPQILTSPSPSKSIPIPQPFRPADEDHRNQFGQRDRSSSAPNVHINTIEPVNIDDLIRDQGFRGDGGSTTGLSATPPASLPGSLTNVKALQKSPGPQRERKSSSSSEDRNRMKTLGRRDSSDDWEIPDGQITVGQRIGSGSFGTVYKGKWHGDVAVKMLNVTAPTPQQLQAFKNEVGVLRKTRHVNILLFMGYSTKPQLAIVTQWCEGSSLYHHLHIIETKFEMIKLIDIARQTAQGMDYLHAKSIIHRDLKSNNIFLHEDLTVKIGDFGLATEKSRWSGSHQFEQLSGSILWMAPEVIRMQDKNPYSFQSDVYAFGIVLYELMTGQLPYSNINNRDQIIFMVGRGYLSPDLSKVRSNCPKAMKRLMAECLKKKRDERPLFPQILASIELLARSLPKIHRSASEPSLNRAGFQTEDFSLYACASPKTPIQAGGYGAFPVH

SMILES | clearance [1] | Vd [2] | half-life [3] | AUC(0-inf) [4] | Cmax [5] | Tmax [6] | bioavailability [7] | Kd [8] | IC50 [9] | remaining at 1 h, 1 µM [10] | IC50 (A-375)
COc1cc2ncnc(Oc3cccc(NC(=O)Nc4cc(C(C)(C)C)nn4-c4ccccc4)c3)c2cc1OC | 3.1 mL/min/kg | 0.3 L/kg | 4.2 h | 25.9 µM·h | 6.7 µM | 1.3 h | 33% | 295 nM | 21 nM | – | –
COc1cc2ncnc(Oc3cccc(NC(=O)Nc4cc(C(C)(C)C)no4)c3)c2cc1OC | 9.8 mL/min/kg | 1 L/kg | 8.2 h | 1.9 µM·h | 0.7 µM | 0.8 h | 6% | – | – | 51% | –
COc1cc2ncnc(Oc3cccc(NC(=O)Nc4cc(C(C)(F)F)no4)c3)c2cc1OC | – | – | – | – | – | – | – | 76 nM | 645 nM | – | 694 nM
COc1cc2ncnc(Oc3cccc(NC(=O)Nc4cc(C(C)(C)F)no4)c3)c2cc1OC | 4 mL/min/kg | 0.6 L/kg | 4.7 h | 42 µM·h | 7.9 µM | 2 h | 48% | 44 nM | 155 nM | 82% | 125 nM
COc1cc2ncnc(Oc3cccc(NC(=O)Nc4cc(C(C)(C)C)nn4C4CCCCC4)c3)c2cc1OC | – | – | – | – | – | – | – | 174 nM | > 1670 nM | – | > 15000 nM
COc1cc2ncnc(Oc3cccc(NC(=O)Nc4cc(C(C)(C)C(F)(F)F)nn4-c4ccccc4)c3)c2cc1OC | – | – | – | – | – | – | – | 271 nM | 62 nM | – | –
COc1cc2ncnc(Oc3cccc(NC(=O)Nc4cc(C(C)(C)C)nn4C)c3)c2cc1OC | – | – | – | – | – | – | – | 87 nM | 336 nM | – | 4270 nM
COc1cc2ncnc(Oc3cccc(NC(=O)Nc4cc(C(C)C)no4)c3)c2cc1OC | – | – | – | – | – | – | – | 31 nM | 340 nM | – | 2960 nM
COc1cc2ncnc(Oc3cccc(NC(=O)Nc4cc(C5CCCC5)on4)c3)c2cc1OC | – | – | – | – | – | – | – | 37 nM | 134 nM | – | 488 nM
COc1cc2ncnc(Oc3cccc(NC(=O)Nc4cc(C)on4)c3)c2cc1OC | – | – | – | – | – | – | – | 678 nM | > 15000 nM | – | > 15000 nM
COc1cc2ncnc(Oc3cccc(NC(=O)Nc4cc(C(C)(CF)CF)on4)c3)c2cc1OC | – | – | – | – | – | – | – | 45 nM | 109 nM | – | 145 nM
COc1cc2ncnc(Oc3cccc(NC(=O)Nc4cc(C(C)(C)C)nn4CC(C)C)c3)c2cc1OC | – | – | – | – | – | – | – | 101 nM | 681 nM | – | 1160 nM
COc1cc2ncnc(Oc3cccc(NC(=O)Nc4cc(C(C)(C)F)on4)c3)c2cc1OC | 2.9 mL/min/kg | 0.5 L/kg | 3.5 h | 127 µM·h | 21.1 µM | 2 h | 100% | 29 nM | 276 nM | 92% | 493 nM
COc1cc2ncnc(Oc3cccc(NC(=O)Nc4cc(C5(C(F)(F)F)CCC5)no4)c3)c2cc1OC | – | – | – | – | – | – | – | 129 nM | 308 nM | – | 2240 nM
COc1cc2ncnc(Oc3cccc(NC(=O)Nc4cc(C5(C(F)(F)F)CC5)on4)c3)c2cc1OC | – | – | – | – | – | – | – | 27 nM | 183 nM | – | 117 nM
COc1cc2ncnc(Sc3cccc(NC(=O)Nc4cc(C(C)(CF)CF)on4)c3)c2cc1OC | – | – | – | – | – | – | – | 50 nM | 93 nM | – | 223 nM
COc1cc2ncnc(Oc3cccc(NC(=O)Nc4cc(C(C)(C)C)nn4C(C)C)c3)c2cc1OC | – | – | – | – | – | – | – | 85 nM | 505 nM | – | 543 nM
COc1cc2ncnc(Oc3cccc(NC(=O)Nc4cc(C(C)(C)C)nn4Cc4ccccc4)c3)c2cc1OC | – | – | – | – | – | – | – | 175 nM | 480 nM | – | 1870 nM

SMILES | clearance [1] | Vd [2] | half-life [3] | AUC(0-inf) [4] | Cmax [5] | Tmax [6] | bioavailability [7] | Kd [8] | IC50 [9] | remaining at 1 h, 1 µM [10] | IC50 (A-375)
COc1cc2ncnc(Oc3cccc(NC(=O)Nc4cc(C(C)(C)C#N)no4)c3)c2cc1OC | – | – | – | – | – | – | – | 48 nM | 332 nM | – | 6160 nM
COc1cc2ncnc(Oc3cccc(NC(=O)Nc4cc(-c5ccccc5)no4)c3)c2cc1OC | – | – | – | – | – | – | – | 1450 nM | > 15000 nM | – | 7070 nM
COc1cc2ncnc(Oc3cccc(NC(=O)Nc4cnn(C(C)(C)C)c4)c3)c2cc1OC | – | – | – | – | – | – | – | 75 nM | 1130 nM | – | > 15000 nM
COc1cc2ncnc(Sc3cccc(NC(=O)Nc4cc(C(C)(C)F)no4)c3)c2cc1OC | – | – | – | – | – | – | – | 39 nM | 84 nM | – | 1470 nM
COc1cc2ncnc(Oc3cccc(NC(=O)Nc4cc(C(F)(F)F)no4)c3)c2cc1OC | – | – | – | – | – | – | – | 78 nM | 2230 nM | – | 5150 nM
COc1cc2ncnc(Oc3cccc(NC(=O)Nc4ccc(C(C)(C)C)cc4)c3)c2cc1OC | – | – | – | – | – | – | – | – | – | – | 3490 nM
COc1cc2ncnc(Oc3cccc(NC(=O)Nc4cc(C(C)C)on4)c3)c2cc1OC | – | – | – | – | – | – | – | 19 nM | 355 nM | – | 527 nM
COc1cc2ncnc(Oc3cccc(NC(=O)Nc4cc(C(C)(C)CO)on4)c3)c2cc1OC | – | – | – | – | – | – | – | 49 nM | 649 nM | – | > 15000 nM
COCC(C)(C)c1cc(NC(=O)Nc2cccc(Oc3ncnc4cc(OC)c(OC)cc34)c2)no1 | – | – | – | – | – | – | – | 151 nM | 324 nM | – | 1550 nM
COc1cc2ncnc(Oc3cccc(NC(=O)Nc4cc(C5CCCC5)no4)c3)c2cc1OC | – | – | – | – | – | – | – | 122 nM | 1130 nM | – | 4380 nM
COc1cc2ncnc(Oc3cccc(NC(=O)Nc4cc(C(C)(C)C)on4)c3)c2cc1OC | 7.3 mL/min/kg | 0.5 L/kg | 19.2 h | 17 µM·h | 11 µM | 0.8 h | 49% | – | – | 46% | 328 nM
COc1cc2ncnc(Sc3cccc(NC(=O)Nc4cc(C(C)(C)C(F)(F)F)on4)c3)c2cc1OC | – | – | – | – | – | – | – | 74 nM | 142 nM | – | > 15000 nM
COc1cc2ncnc(Oc3cccc(NC(=O)Nc4cc(-c5ccccc5)on4)c3)c2cc1OC | – | – | – | – | – | – | – | 136 nM | 956 nM | – | > 15000 nM
COc1cc2ncnc(Sc3cccc(NC(=O)Nc4cc(C5(C(F)(F)F)CC5)on4)c3)c2cc1OC | – | – | – | – | – | – | – | 31 nM | 469 nM | – | 222 nM
COc1cc2ncnc(Oc3cccc(NC(=O)Nc4cc(C(C)(CF)CF)no4)c3)c2cc1OC | – | – | – | – | – | – | – | 132 nM | 339 nM | – | 1980 nM
COc1cc2ncnc(Oc3cccc(NC(=O)Nc4cc(C(C)(C)C(F)(F)F)no4)c3)c2cc1OC | – | – | – | 40.7 µM·h | 4.7 µM | 1.7 h | – | 66 nM | 174 nM | – | 549 nM
COc1cc2ncnc(Oc3cccc(NC(=O)Nc4cccc(C(C)(C)C)c4)c3)c2cc1OC | – | – | – | – | – | – | – | – | – | – | 1770 nM
